The results in this text go back to ChEMBL document CHEMBL4177526, “Discovery and structure activity relationship of the first potent cryptosporidium FIKK kinase inhibitor” (Bioorg Med Chem, 2017).

Activity calls are given as the source filed them. The calls are words filed in the database; no cut-off is given here.

What is called IC50 is the point on the concentration scale where inhibition reaches its midpoint. What is called ΔTm is the change in melting temperature against a reference sample. By inhibition is commonly meant the drop in the measured response relative to a control, in per cent. One may read the EC50 as the concentration at which the effect is half-maximal. As a reminder, the efflux ratio is the permeability from basolateral to apical divided by that in the opposite direction, in the common usage.

Data set [1] in a line: Inhibition of recombinant Cryptosporidium parvum FIKK using RRRAPSFYRK peptide as substrate by NADH coupled LDH-PK ATPase assay.
Data set [2] in a line: Inhibition of Cryptosporidium parvum CDPK1 using PLARTLSVAGLPGKK peptide as substrate by NADH coupled LDH-PK ATPase assay. The procedure, abridged:
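NADH-coupled LDH-PK ATPase read-out with 1.2 nM recombinant CpCDPK1, 0.25 mM ATP, 0.1 mM Syntide 2.0 peptide and 2 mM CaCl2. Inhibitors were made as 10 mM DMSO stocks and tested in 2-fold serial dilutions. IC50 is the average of triplicate experiments.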

For data set [3], the target named is Cgd5_820 protein (Cryptosporidium parvum) (UniProt F0X4H1). Description: Inhibition of Cryptosporidium parvum calcium/calmodulin dependent protein kinase with a kinase domain and 4 calmodulin like EF hands assessed as change in melting temperature by DSLS method.
Data set [4] addresses Vascular endothelial growth factor receptor 2 (Homo sapiens) (UniProt P35968). Put plainly: Inhibition of human KDR at 100 nM relative to control.
The target in data set [5] is Mitogen-activated protein kinase 14 (Homo sapiens) (UniProt Q16539). Put plainly: Inhibition of human p38alpha at 1 uM relative to control.
The subject of data set [6] is Cryptosporidium parvum Iowa II. Put plainly: Inhibition of Cryptosporidium parvum Iowa II cyclin-dependent kinase 3 assessed as change in melting temperature by DSLS method.
Data set [7] deals with Cell division control protein 28, putative (Cryptosporidium parvum (strain Iowa II)) (UniProt A3FPL9). Description: Inhibition of Cryptosporidium parvum Iowa II cell division control protein 28 assessed as change in melting temperature by DSLS method.
For data set [8], the target named is Calcium-dependent protein kinase 2 (Cryptosporidium parvum, UniProt Q6S4V9). Description: Inhibition of Cryptosporidium parvum calcium-dependent protein kinase 2.
The target of data set [9] is Calcium/calmodulin-dependent protein kinase with a kinase domain and 2 calmodulin-like EF hands (Cryptosporidium parvum (strain Iowa II)) (UniProt Q5CZ29). Put plainly: Inhibition of Cryptosporidium parvum Iowa II calcium/calmodulin-dependent protein kinase with a kinase domain and 2 calmodulin-like EF hands assessed as change in melting temperature by DSLS method.
Data set [10] in a line: Inhibition of Cryptosporidium parvum CDPK6.
Data set [11] deals with Cell division control protein 28, putative (Cryptosporidium parvum (strain Iowa II), UniProt A3FPL9). Description: Inhibition of Cryptosporidium parvum Iowa II cell division control protein 28.
Data set [12] deals with Mitogen-activated protein kinase (Cryptosporidium parvum (strain Iowa II), UniProt A3FQ79). Description: Inhibition of Cryptosporidium parvum Iowa II mitogen-activated protein kinase.
A short description of data set [13]: Inhibition of Cryptosporidium parvum Iowa II glycogen synthase kinase.
In data set [14] the target is Vascular endothelial growth factor receptor 2 (Homo sapiens) (UniProt P35968). Put plainly: Inhibition of human KDR at 1 uM relative to control.
A short description of data set [15]: Inhibition of Cryptosporidium parvum Iowa II cyclin-dependent kinase 3.
Data set [16] in a line: Ratio of EC50 for antiparasitic activity against Cryptosporidium parvum Iowa oocysts infected in human HCT8 cells to IC50 for Cryptosporidium parvum CDPK1. Type of data set: functional.
The subject of data set [17] is Cryptosporidium parvum. Put plainly: Inhibition of Cryptosporidium parvum CDPK1 assessed as increase in thermal stabilization.
The target of data set [18] is Mitogen-activated protein kinase kinase kinase kinase 4 (Homo sapiens) (UniProt O95819). Description: Inhibition of human MAP4K4 at 1 uM relative to control.
In data set [19] the test system is Cryptosporidium parvum Iowa II. Description: Inhibition of Cryptosporidium parvum Iowa II glycogen synthase kinase assessed as change in melting temperature by DSLS method.
For data set [20], the system named is Cryptosporidium parvum Iowa II. Description: Inhibition of Cryptosporidium parvum Iowa II Serine/threonine-protein kinase Nek2 assessed as change in melting temperature by DSLS method.
Data set [21] can be described thus: Ratio of EC50 for antiparasitic activity against Cryptosporidium parvum Iowa oocysts infected in human HCT8 cells to IC50 for recombinant Cryptosporidium parvum FIKK. Type of data set: functional, cell-based.
The target of data set [22] is Calcium-dependent protein kinase 2 (Cryptosporidium parvum) (UniProt Q6S4V9). Description: Inhibition of Cryptosporidium parvum calcium-dependent protein kinase 2 assessed as change in melting temperature by DSLS method.
Data set [23] relates to Cryptosporidium parvum. Put plainly: Antiparasitic activity against Cryptosporidium parvum Iowa oocysts infected in human HCT8 cells pretreated prior to infection measured after 48 hrs by fluorescein labeled Vicia villosa lectin/Hoechst 33258 staining based epifluorescence microscopic analysis. Type of data set: functional, organism-based. In short, it runs like this:
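HCT-8 cells grown in RPMI-1640 with 10% heat-inactivated FBS and penicillin. Three-fold compound dilutions in culture medium were added to confluent cells before about 5500 excysted C. parvum Iowa oocysts per well. After 48 h, cells were fixed with 4% paraformaldehyde and permeabilized. Vacuoles were stained with fluorescein-Vicia villosa lectin (1.33 µg/mL, 1 h, 37 °C) and nuclei with Hoechst 33258, then imaged by epifluorescence microscopy.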

The subject of data set [24] is Cryptosporidium parvum. Description: Inhibition of Cryptosporidium parvum CDPK6 assessed as change in melting temperature by DSLS method.
The target in data set [25] is Cgd5_820 protein (Cryptosporidium parvum, UniProt F0X4H1). Put plainly: Inhibition of Cryptosporidium parvum calcium/calmodulin dependent protein kinase with a kinase domain and 4 calmodulin like EF hands.
The target of data set [26] is Calcium/calmodulin-dependent protein kinase with a kinase domain and 4 calmodulin like EF hands (Cryptosporidium parvum (strain Iowa II)) (UniProt Q5CYL9). Put plainly: Inhibition of Cryptosporidium parvum Iowa II calcium/calmodulin-dependent protein kinase with a kinase domain and 4 calmodulin like EF hands assessed as change in melting temperature by DSLS method.

Data set [27] concerns the target Calcium/calmodulin-dependent protein kinase with a kinase domain and 4 calmodulin like EF hands (Cryptosporidium parvum (strain Iowa II), UniProt Q5CYL9). Put plainly: Inhibition of Cryptosporidium parvum Iowa II calcium/calmodulin-dependent protein kinase with a kinase domain and 4 calmodulin like EF hands.
The target of data set [28] is Calcium/calmodulin-dependent protein kinase with a kinase domain and 2 calmodulin-like EF hands (Cryptosporidium parvum (strain Iowa II), UniProt Q5CZ29). Description: Inhibition of Cryptosporidium parvum Iowa II calcium/calmodulin-dependent protein kinase with a kinase domain and 2 calmodulin-like EF hands.
Data set [29] can be described thus: Inhibition of Cryptosporidium parvum Iowa II serine/threonine-protein kinase Nek2.
Data set [30] is described as follows: Inhibition of Cryptosporidium parvum Iowa II calcium/calmodulin-dependent protein kinase.
The target of data set [31] is Mitogen-activated protein kinase (Cryptosporidium parvum (strain Iowa II)) (UniProt A3FQ79). Description: Inhibition of Cryptosporidium parvum Iowa II mitogen-activated protein kinase assessed as change in melting temperature by DSLS method.
The subject of data set [32] is Cryptosporidium parvum Iowa II. Put plainly: Inhibition of Cryptosporidium parvum Iowa II calcium/calmodulin-dependent protein kinase assessed as change in melting temperature by DSLS method.
Data set [33] relates to Cryptosporidium parvum. Put plainly: Inhibition of recombinant Cryptosporidium parvum FIKK assessed as change in melting temperature at 50 uM by differential static light scattering method.
Data set [34] can be described thus: Inhibition of Cryptosporidium parvum Iowa II ser/Thr protein kinase FIKK.
Data set [35] in a line: Permeability in human Caco2 cells. Type of data set: ADME, cell-based. Conditions: Caco-2, read-out: permeability.
A short description of data set [36]: Efflux ratio of permeability in human Caco2 cells. It counts as ADME, cell-based. Conditions: Caco-2. On the technique in general: Caco-2 monolayers are a common model of the intestinal barrier.
Data set [37] has as its system Cryptosporidium parvum. Put plainly: Antiparasitic activity against Cryptosporidium parvum isolate AUCP-1 sporozoites infected in human HCT8 cells treated for 24 hrs followed by compound washout and supplemented with fresh medium containing compound at 24 intervals. The note with it: isolate AUCP-1, HCT-8, 24 h. It counts as functional, organism-based.
[38] abbreviates: Cryptosporidium parvum, Iowa, HCT-8, read-out: EC50.

Chain of Vascular endothelial growth factor receptor 2 (Homo sapiens) (P35968 whole entry): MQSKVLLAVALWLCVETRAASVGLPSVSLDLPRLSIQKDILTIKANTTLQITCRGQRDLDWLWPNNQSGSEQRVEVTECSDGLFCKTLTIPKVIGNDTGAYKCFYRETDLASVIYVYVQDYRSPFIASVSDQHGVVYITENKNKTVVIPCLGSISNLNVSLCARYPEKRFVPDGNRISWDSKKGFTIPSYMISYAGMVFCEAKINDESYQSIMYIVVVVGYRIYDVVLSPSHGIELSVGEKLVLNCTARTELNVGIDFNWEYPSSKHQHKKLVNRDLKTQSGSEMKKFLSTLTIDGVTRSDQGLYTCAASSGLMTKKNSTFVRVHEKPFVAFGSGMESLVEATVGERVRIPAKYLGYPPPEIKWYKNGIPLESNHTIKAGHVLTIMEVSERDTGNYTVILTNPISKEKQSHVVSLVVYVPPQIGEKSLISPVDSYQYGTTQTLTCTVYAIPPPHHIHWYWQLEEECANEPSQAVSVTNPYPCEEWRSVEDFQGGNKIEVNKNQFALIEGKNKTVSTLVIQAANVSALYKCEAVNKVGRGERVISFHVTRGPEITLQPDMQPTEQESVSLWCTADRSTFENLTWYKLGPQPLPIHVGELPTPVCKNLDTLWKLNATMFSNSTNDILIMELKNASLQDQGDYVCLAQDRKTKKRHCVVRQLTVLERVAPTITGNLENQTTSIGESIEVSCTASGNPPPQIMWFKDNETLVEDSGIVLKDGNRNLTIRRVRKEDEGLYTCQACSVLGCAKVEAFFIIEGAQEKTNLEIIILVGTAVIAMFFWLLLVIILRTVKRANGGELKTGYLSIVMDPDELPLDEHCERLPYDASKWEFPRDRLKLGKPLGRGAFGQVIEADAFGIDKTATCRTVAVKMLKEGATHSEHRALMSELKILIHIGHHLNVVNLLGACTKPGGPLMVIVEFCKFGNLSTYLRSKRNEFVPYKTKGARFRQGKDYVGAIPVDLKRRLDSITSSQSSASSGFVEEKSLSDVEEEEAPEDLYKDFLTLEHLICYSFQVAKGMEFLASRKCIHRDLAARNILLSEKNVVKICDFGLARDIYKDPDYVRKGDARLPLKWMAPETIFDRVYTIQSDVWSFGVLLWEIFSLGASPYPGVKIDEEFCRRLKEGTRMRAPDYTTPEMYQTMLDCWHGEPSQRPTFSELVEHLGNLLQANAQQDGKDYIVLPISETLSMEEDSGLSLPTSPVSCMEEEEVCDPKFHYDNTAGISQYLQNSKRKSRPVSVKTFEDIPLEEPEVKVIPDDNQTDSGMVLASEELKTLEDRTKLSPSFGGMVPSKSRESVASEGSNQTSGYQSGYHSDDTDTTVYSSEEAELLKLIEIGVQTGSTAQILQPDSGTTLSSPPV
Chain of Cell division control protein 28, putative (A3FPL9 whole entry): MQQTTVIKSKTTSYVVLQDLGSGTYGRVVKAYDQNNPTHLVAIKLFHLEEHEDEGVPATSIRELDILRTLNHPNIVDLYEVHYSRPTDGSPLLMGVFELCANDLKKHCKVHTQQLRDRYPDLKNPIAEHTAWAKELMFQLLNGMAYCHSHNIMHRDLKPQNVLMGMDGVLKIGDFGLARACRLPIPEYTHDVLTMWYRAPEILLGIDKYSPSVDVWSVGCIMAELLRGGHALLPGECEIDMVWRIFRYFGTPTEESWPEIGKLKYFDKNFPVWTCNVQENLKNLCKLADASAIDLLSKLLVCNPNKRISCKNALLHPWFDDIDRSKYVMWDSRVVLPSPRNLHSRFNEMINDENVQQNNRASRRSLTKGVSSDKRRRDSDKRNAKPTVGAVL
Chain of Cell division control protein 28, putative (Cryptosporidium parvum (strain Iowa II)) (A3FPL9 as listed by the source): as the sequence (A3FPL9 whole entry) above
Chain of Calcium/calmodulin-dependent protein kinase with a kinase domain and 2 calmodulin-like EF hands (Cryptosporidium parvum (strain Iowa II)) (Q5CZ29 as listed by the source): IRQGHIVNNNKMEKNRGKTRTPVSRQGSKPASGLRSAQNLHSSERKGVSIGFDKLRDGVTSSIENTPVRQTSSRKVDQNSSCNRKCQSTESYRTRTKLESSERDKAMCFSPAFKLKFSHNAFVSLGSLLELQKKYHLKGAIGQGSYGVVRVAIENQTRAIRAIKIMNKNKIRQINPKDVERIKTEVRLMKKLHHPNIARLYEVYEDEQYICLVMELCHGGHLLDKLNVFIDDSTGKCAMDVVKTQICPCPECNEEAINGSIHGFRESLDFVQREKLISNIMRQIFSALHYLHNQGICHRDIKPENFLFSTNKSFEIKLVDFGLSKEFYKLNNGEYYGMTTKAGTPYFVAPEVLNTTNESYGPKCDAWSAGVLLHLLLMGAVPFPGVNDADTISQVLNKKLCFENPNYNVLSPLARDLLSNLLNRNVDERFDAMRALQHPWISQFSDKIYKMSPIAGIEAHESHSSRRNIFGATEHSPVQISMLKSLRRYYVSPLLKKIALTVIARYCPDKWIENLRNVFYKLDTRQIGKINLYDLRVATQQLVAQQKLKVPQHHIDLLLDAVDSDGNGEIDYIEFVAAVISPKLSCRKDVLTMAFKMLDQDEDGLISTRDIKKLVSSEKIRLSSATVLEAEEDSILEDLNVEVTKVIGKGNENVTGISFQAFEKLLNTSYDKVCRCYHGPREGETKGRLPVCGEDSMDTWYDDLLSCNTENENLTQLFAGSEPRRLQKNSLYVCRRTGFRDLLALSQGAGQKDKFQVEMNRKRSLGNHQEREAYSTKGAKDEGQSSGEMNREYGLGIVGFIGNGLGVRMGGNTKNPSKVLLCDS
Chain of Calcium/calmodulin-dependent protein kinase with a kinase domain and 2 calmodulin-like EF hands (Q5CZ29 whole entry, the tested form may be a part): as the sequence (Q5CZ29 as listed by the source) above
Chain of Calcium/calmodulin-dependent protein kinase with a kinase domain and 4 calmodulin like EF hands (Cryptosporidium parvum (strain Iowa II)) (Q5CYL9 as listed by the source): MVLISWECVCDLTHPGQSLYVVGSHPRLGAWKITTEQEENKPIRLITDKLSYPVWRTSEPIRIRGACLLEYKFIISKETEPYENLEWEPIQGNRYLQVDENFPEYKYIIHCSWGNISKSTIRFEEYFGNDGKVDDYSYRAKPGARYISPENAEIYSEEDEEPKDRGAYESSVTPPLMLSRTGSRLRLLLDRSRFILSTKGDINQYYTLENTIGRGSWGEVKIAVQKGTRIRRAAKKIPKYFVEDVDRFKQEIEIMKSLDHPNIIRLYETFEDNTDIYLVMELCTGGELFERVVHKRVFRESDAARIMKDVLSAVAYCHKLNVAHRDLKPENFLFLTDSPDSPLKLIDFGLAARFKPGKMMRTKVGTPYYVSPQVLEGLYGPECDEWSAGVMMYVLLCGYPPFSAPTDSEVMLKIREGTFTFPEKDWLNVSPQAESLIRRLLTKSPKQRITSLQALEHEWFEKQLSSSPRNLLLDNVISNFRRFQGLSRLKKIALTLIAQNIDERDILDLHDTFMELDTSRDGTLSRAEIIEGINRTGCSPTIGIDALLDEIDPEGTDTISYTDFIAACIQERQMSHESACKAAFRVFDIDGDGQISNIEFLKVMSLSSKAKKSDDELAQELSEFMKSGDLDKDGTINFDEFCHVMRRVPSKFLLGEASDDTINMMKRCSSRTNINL
Chain of Cgd5_820 protein (F0X4H1 whole entry, the tested form may be a part): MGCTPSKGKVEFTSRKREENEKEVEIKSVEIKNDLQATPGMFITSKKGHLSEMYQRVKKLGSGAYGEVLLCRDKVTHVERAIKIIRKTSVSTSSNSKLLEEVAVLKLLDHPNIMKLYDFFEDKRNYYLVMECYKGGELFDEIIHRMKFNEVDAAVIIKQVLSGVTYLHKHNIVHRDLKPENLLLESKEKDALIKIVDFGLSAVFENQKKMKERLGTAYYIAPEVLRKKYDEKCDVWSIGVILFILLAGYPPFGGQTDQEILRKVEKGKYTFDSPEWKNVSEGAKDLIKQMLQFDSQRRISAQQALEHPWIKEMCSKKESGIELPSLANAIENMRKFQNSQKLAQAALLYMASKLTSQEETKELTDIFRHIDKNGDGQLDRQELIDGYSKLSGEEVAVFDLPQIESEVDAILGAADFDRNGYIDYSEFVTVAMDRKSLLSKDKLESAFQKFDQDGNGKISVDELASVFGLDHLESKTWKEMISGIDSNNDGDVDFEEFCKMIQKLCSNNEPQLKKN

Consider `Nc1nc(-c2ccc(Cl)cc2)c(-c2ccc3ncccc3n2)s1`, for which the figures for the IC50 in [1] and in data set [2] were 3260 nM and 375 nM, respectively.
With `Nc1nc(-c2cccc(Cl)c2)c(-c2ccc3ncccc3n2)s1` [GW780159X], the ΔTm in [3], in data set [6], in [7], in data set [9], in data set [19] and in data set [20] was below 2 °C throughout. In addition, the ΔTm in [22] is below 2 °C; in data set [24], below 2 °C; in [26], below 2 °C; in [31], below 2 °C; in data set [32], below 2 °C; in data set [33] it was 5.1 °C. Also, the inhibition in [4] was 33%; in data set [5] it was 50%; in [14], 67%; in data set [18], 60%. Also, the IC50 in [8], in [10], in data set [11], in [12], in [13] and in [15] was above 10000 nM throughout. In addition, the IC50 is above 10000 nM in [25]; above 10000 nM in [27]; 3 nM in data set [1]; above 10000 nM in data set [28]; above 10000 nM in data set [29]; above 10000 nM in data set [30]. In addition, the IC50 is 84 nM in [2] and 3 nM in [34]. Moreover, the Ratio came to 66 in data set [16] and 1840 in [21]. For the same molecule, the inhibition result in data set [17] was “Active”. Also, in [23] (setting [38]), the EC50 worked out at 5500 nM.
For `N#Cc1cccc(-c2nc(N)sc2-c2ccc3ncccc3n2)c1`, the IC50 in data set [1] amounted to 4100 nM; in [2] it was 1500 nM.
On to `CCc1cccc(-c2nc(N)sc2-c2ccc3ncccc3n2)c1`, for which the IC50 in [1] is above 10000 nM; in data set [2], 74 nM.
For the molecule `Nc1nc(-c2cccc(F)c2)c(-c2ccc3ncccc3n2)s1`, the Ratio in data set [16] and in data set [21] was 6 throughout. Further, the EC50 in data set [23] (setting [38]) was determined as 1300 nM. For the same molecule, the Papp in [35] was 16 ×10⁻⁶ cm/s. Moreover, the IC50 in data set [1] amounted to 220 nM; in data set [2] it was 210 nM. In addition, in data set [36], the efflux ratio was below 1. Further, the ΔTm in data set [33] came to 4.9 °C.
Regarding `COc1cccc(-c2nc(N)sc2-c2ccc3ncccc3n2)c1`, the IC50 in [1] was determined as 180 nM; in data set [2] it was 260 nM.
Turning to `CC(C)(C)n1nc(-c2cccc3ccccc23)c2c(N)ncnc21`, in data set [16], the Ratio came out at 1. The EC50 in data set [37] worked out at 2560 nM; in [23] (setting [38]), 4100 nM.
In the case of `Nc1nc(-c2ccc(F)cc2)c(-c2ccc3ncccc3n2)s1` [GW785804X], the IC50 in [1] and in data set [2] was 220 nM in each case. Besides, in [33], the ΔTm turned out to be 4.7 °C.
`COc1ccc(-c2nc(N)sc2-c2ccc3ncccc3n2)cc1`: the IC50 in [1] is above 10000 nM; in data set [2], 2600 nM. Moreover, in [33], the ΔTm amounted to 0.4 °C.
In the case of `CC(=O)Nc1nc(-c2cccc(Cl)c2)c(-c2ccc3ncccc3n2)s1`, the IC50 was above 10000 nM in [1] and 330 nM in data set [2].
Taken in the same sequence, the figures for `Nc1nc(-c2cccc(C(F)(F)F)c2)c(-c2ccc3ncccc3n2)s1` were 1200 nM and 350 nM.
For the molecule `Nc1nc(-c2cc(Cl)cc(Cl)c2)c(-c2ccc3ncccc3n2)s1`, in [23], the EC50 entry is “Not Active”. For the same molecule, the IC50 in data set [1] was above 10000 nM; in [2], 3500 nM.
For `Nc1nc(-c2ccc(Cl)c(Cl)c2)c(-c2ccc3ncccc3n2)s1`, the results for the IC50 in data set [1] and in data set [2] were 750 nM and above 10000 nM, respectively.
Take `CC(C)c1cccc(-c2nc(N)sc2-c2ccc3ncccc3n2)c1`: the IC50 in data set [1] and in [2] was above 10000 nM throughout. For the same molecule, the ΔTm in [33] worked out at 1 °C.
As to `Cc1ccc(-c2nc(N)sc2-c2ccc3ncccc3n2)cc1C`, the Ratio is 204 in [16] and 1.3 in data set [21]. In data set [23] (setting [38]), the EC50 is 3900 nM. For the same molecule, the IC50 in data set [1] came out at 2900 nM; in data set [2], 19 nM. Also, the ΔTm in [33] stood at 0.82 °C.
For `Cc1ccnc2ccc(-c3sc(N)nc3-c3ccc(F)c(Cl)c3)nc12`, the IC50 in data set [1] was above 10000 nM; in [2], 400 nM.
On to `CNc1nc(-c2cccc(Cl)c2)c(-c2ccc3ncccc3n2)s1`, for which the IC50 is 3600 nM in data set [1] and 1510 nM in data set [2].
As for `Cc1cc(-c2nc(N)sc2-c2ccc3ncccc3n2)ccc1F`, the values for the IC50 in [1] and in data set [2] were 140 nM and 73 nM, respectively.
Consider `Nc1nc(-c2ccc(F)c(Cl)c2)c(-c2ccc3ncccc3n2)s1`, for which the values for the IC50 in [1] and in data set [2] were 25 nM and 450 nM, respectively. Besides, in [33], the ΔTm worked out at 3.6 °C.
In the case of `Nc1nc(-c2ccccc2)c(-c2ccc3ncccc3n2)s1`, the IC50 came to 42 nM in data set [1] and 190 nM in data set [2]. Also, the ΔTm in data set [33] stood at 4.2 °C.
